Holding throughout (assay type): functional, cell-based
In one assay the test system is HeLa S3. Kind of assay: Antiproliferative activity against human HeLaS3 cells after 24 hrs by WST-1 assay. As to conditions: HeLa S3, 24 h. In outline: (§1)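 WST-1 viability assay. Cells seeded at 5 × 10^3 per well and grown 24 h, then given lissoclibadins at 0.1−40 μM (etoposide 1.0−100 μM) in triplicate for 24 h. WST-1 added and absorbance read 4 h later at 450 nm, background subtracted at 650 nm. Viability expressed as % of control; IC50 taken as 50% inhibition of viability. Three experiments, mean ± SD.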
In general terms: Tetrazolium dyes change colour on reduction, which living cells bring about.

The test system of another assay is HCT-15. Put plainly: Antiproliferative activity against human HCT15 cells after 24 hrs by WST-1 assay. The settings on record: HCT-15, 24 h. In outline:
as §1

The subject of another assay is NCI-H28. Kind of assay: Antiproliferative activity against human NCI-H28 cells after 24 hrs by WST-1 assay. As to conditions: NCI-H28, 24 h. In outline: as §1
Another assay deals with MCF7. Put plainly: Antiproliferative activity against human MCF7 cells after 24 hrs by WST-1 assay. The settings on record: MCF7, 24 h. The essentials: as §1

The values below come from ChEMBL document CHEMBL4052605, “Lissoclibadin 1, a Polysulfur Aromatic Alkaloid from the Indonesian Ascidian Lissoclinum cf. badium, Induces Caspase-Dependent Apoptosis in Human Colon Cancer Cells and Suppresses Tumor Growth in Nude Mice” (J Nat Prod, 2017).

For the compound `COc1c(OC)c2c(c(CCN(C)C)c1SC)Sc1c(OC)c(OC)c(SC)c(CCN(C)C)c1S2` [LISSOCLIBADIN 3], the IC50 (in general, the concentration that gives 50% inhibition) came to 16 µM with HeLa S3 and 13.2 µM in the assay with HCT-15.

Regarding `COc1c(OC)c2c(c(CCN(C)C)c1SC)SSc1c(CCN(C)C)c(SC)c(OC)c(OC)c1SSc1c(OC)c(OC)c(SC)c(CCN(C)C)c1SSc1c(CCN(C)C)c(SC)c(OC)c(OC)c1SS2`, the IC50 worked out at 7.1 µM with NCI-H28, 11.8 µM in the assay on MCF7, 6.3 µM in the assay on HeLa S3 and 4.9 µM with HCT-15.

Consider `COc1cc(CCN(C)C)c2c(c1O)SSc1c(CCN(C)C)cc(OC)c(O)c1SS2` [LISSOCLIBADIN 7], for which the values for the IC50 with HeLa S3 and in the assay with HCT-15 were 14.2 µM and 15.7 µM, respectively.

On to `COc1cc([C@@H]2c3cc4c(cc3[C@@H](O[C@@H]3O[C@@H]5CO[C@@H](C)O[C@H]5[C@H](O)[C@H]3O)[C@H]3COC(=O)[C@H]23)OCO4)cc(OC)c1O` [ETOPOSIDE], for which the results for the IC50 with HeLa S3 and with HCT-15 were 43.1 µM and 19.7 µM, respectively.
